High-throughput results: PubChem BioAssay, Broad Institute
PGC1a acetyl up – raises PGC1a acetylation signal in U2OS cells. U2OS PGC1a acetylation AlphaScreen, overnight. activation, % at 15.6 µM. hit rate 0.21% among 350,000. AID 651723;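 active = every replicate reaching activation of at least 50%, whatever the mean replicate activation; inconclusive = replicates that disagree or another doubt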;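 note: hits raise the AlphaScreen acetylation signal above neutral controls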
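Incubation: overnight compound treatment, 37 °C. System: U2OS cells transduced with flag-tagged PGC1a and GCN5 acetyltransferase. Detection: AlphaScreen lysate read. Compound: single-point compound dosing.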
Hep G6PC suppr – hepatocyte G6PC expression change via PGC-1a acetylation activation; shares compounds with PGC1a acetyl up; primary mouse hepatocytes, G6PC mRNA qPCR, forskolin; G6PC suppression (normalized activity, % of positive control; higher = more suppression), % at 26 µM; 240 tested, under 10 active; AID 743463;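 active = dose curves showing G6PC suppression whose half-maximal dose is at most twice the top valid dose; inconclusive = flat curves with moderate negative activity, or unreliable fits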;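 note: G6PC expression relative to GAPDH housekeeping gene as delta delta Ct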
Hep PCK1 suppr – hepatocyte PCK1 expression change via PGC-1a acetylation activation; shares compounds with PGC1a acetyl up; primary mouse hepatocytes, PCK1 mRNA qPCR, forskolin-stimulated; PCK1 expression decrease, unspecified at 26 µM; 230 tested, under 10 active; AID 743465;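 active = compounds lowering PCK1 expression whose fitted half-maximal concentration is at most twice the top tested dose; inconclusive = flat fit with moderate opposite-direction effect, or poor fit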;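 note: higher delta delta Ct means lower PCK1 expression so positive values indicate hits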
PGC1a hep suppr – hepatocyte PGC-1a expression change via PGC-1a acetylation activation | shares compounds with PGC1a acetyl up | primary mouse hepatocytes, PGC-1a mRNA qPCR, forskolin; top dose 26 µM | max activity (PGC-1a expression decrease), % | 240 tested, under 10 active;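 active = compound lowering PGC-1a expression with fitted half-maximal concentration at most twice its top tested dose; inconclusive = flat curve with moderate opposite-direction effect, or poor fit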
A number is an active result; - = inactive; ? = inconclusive; . = not tested or not shown. The list is a sample of the results.

SMILES | PGC1a acetyl up | Hep G6PC suppr | Hep PCK1 suppr | PGC1a hep suppr
COc1ccc(NC(=O)N(C)C[C@H]2OCc3ccccc3-c3c(n(C)c4ccccc34)C(=O)N([C@@H](C)CO)C[C@H]2C)c(OC)c1 | 85 | - | - | -
CC(C)(C)c1ccc(OCCSc2nc3ccccc3n2CC(=O)O)cc1 | - | . | . | .
O=C(CN(Cc1ccc2c(c1)OCO2)C(=O)CNS(=O)(=O)c1ccccc1)NCc1ccco1 | - | . | . | .
CCN(CC)c1ccc(NC2=C(Cl)C(=O)c3ccccc3C2=O)cc1 | - | . | . | .
CCOC(=O)C1CCN(C(=O)CSc2ccc(Br)cc2)CC1 | - | . | . | .
C[C@@H]1CN([C@H](C)CO)C(=O)c2cc(NS(=O)(=O)c3cccs3)ccc2O[C@@H]1CN(C)S(=O)(=O)c1ccc(F)cc1 | - | . | . | .
COc1ccc(-c2nc3c(C)cc(Br)cn3c2Cc2ccc(C)cc2)cc1OC | ? | - | - | -
Cc1ccc(Sc2ncnc3onc(C)c23)c(C)c1 | - | . | . | .
O=C1C(Cl)=C(Nc2ccc3cn[nH]c3c2)C(=O)c2ccccc21 | - | . | . | .
CSc1nc2nccc(/C=C\c3ccccc3)n2n1 | - | . | . | .
C[C@@H]1CN([C@H](C)CO)S(=O)(=O)c2ccc(-c3cncnc3)cc2O[C@H]1CN(C)Cc1cccnc1 | - | . | . | .
C[C@@H]1CN([C@H](C)CO)C(=O)c2c(c3ccccc3n2C)-c2ccccc2CO[C@@H]1CN(C)C(=O)Nc1ccccc1C(F)(F)F | 96 | - | - | -
O=C(Cc1ccc(Cl)cc1)c1c[nH]c(C(=O)NCc2cccnc2)c1 | 65 | - | - | -
COCC#Cc1cnc2c(c1)C(=O)N([C@H](C)CO)C[C@@H](C)[C@@H](CN(C)C(=O)c1cccnc1)O2 | - | . | . | .
O=C(Nc1ccc([N+](=O)[O-])cn1)c1ccc(Br)o1 | - | . | . | .
COc1ccc(S(=O)(=O)Nc2ccccc2C)cc1C(=O)N1CCOCC1 | - | . | . | .
Fc1cccc(CN2C[C@@H]3N[C@H](C2)C3c2ccc(-c3ccccc3)cc2)c1 (some centres not stated) | - | . | . | .
CN1/C(=C/C(=O)c2nc(S(C)(=O)=O)ncc2Cl)C(C)(C)c2ccccc21 | - | . | . | .
CC(C)(C)c1ccc(C(=O)c2c[nH]c(C(=O)NCc3cccnc3)c2)cc1 | 257 | - | . | ?
CC(=O)Nc1ccc(NC(=O)CN(c2cc(Cl)ccc2Cl)S(C)(=O)=O)cc1 | 117 | - | . | -
CC(C)C(NC(=O)c1ccc(C(C)(C)C)cc1)C(=O)O (configuration not stated) | - | . | . | .
Cc1nn(-c2ccccc2)c(Cl)c1C(=O)N1CCN(c2ncnc3c2cnn3-c2ccccc2)CC1 | - | . | . | .
Cc1ccc2c(Cl)cc(Cl)c(OCc3c(C)noc3C)c2n1 | - | . | . | .
COc1ccc(C(c2nnnn2C2CCCC2)N2CCC(C)CC2)c(OC)c1 (configuration not stated) | 100 | - | - | -
CCCN(C)C[C@@H]1Oc2cc(C#C[C@H](C)O)ccc2S(=O)(=O)N([C@H](C)CO)C[C@@H]1C | - | . | . | .
SMILES | PGC1a acetyl up | Hep G6PC suppr | Hep PCK1 suppr | PGC1a hep suppr
O=C(NCc1csc(-c2cccs2)n1)c1cccc(Cl)c1 | - | - | - | -
COc1ccc(-c2onc(C)c2-c2ccc(C(=O)OC(C)C)o2)c(O)c1 | - | . | . | .
Cn1cc(-c2ccc(C(=O)NCc3cccc(Cl)c3)c3occc23)cn1 | 59 | - | - | -
COc1ccccc1C#Cc1ccc2c(c1)O[C@@H](CN(C)Cc1cccnc1)[C@H](C)CN([C@@H](C)CO)S2(=O)=O | - | . | . | .
Cc1ccc(-c2n[nH]c(=S)n2/N=C/c2cccn2C)cc1 | - | . | . | .
CN1C(C(=O)Nc2ccccn2)=C(O)c2sc(Cl)cc2S1(=O)=O | - | . | . | .
COc1cccc(N(CC(=O)N2CCN(Cc3ccccc3)CC2)S(C)(=O)=O)c1 | - | . | . | .
COCCNC(=O)C(c1ccc(F)cc1)N(Cc1ccco1)C(=O)CCC(=O)Nc1nccs1 (configuration not stated) | - | . | . | .
Cc1ccc(-c2nnc(Nc3ccc4c(c3)OCO4)c3ccccc23)cc1S(=O)(=O)NCCO | 94 | - | - | -
O=C(Nc1ccc(Cl)c(Cl)c1)N[C@@H]1CC[C@H](CCn2cc(C3CC3)nn2)O[C@H]1CO | - | . | . | .
COc1ccc(-c2cc(-c3ccccc3O)[nH]n2)cc1OC | 95 | - | - | -
O=C(Nc1ccc(-c2noc(-c3cccs3)n2)cc1)c1cccnc1 | 137 | - | - | ?
COc1ccccc1/C=C/c1nc2ccc(OC(C)=O)cc2c(=O)o1 | - | . | . | .
CC(C)OC(=O)c1c(F)c(F)c(N2CCOCC2)c(F)c1F | - | . | . | .
C[C@@H]1CN([C@H](C)CO)C(=O)c2cc(NC(=O)CCCCCC(=O)Nc3ccccc3N)ccc2O[C@H]1CN(C)S(=O)(=O)c1ccc(Cl)cc1 | - | . | . | .
CCC(=O)N[C@H]1CC[C@H](CCNC(=O)Nc2ccc(C(F)(F)F)cc2)O[C@H]1CO | - | . | . | .
COc1ccc(N(C(=O)c2csnn2)C(C(=O)NC2CCCC2)c2cccs2)cc1 (configuration not stated) | 53 | - | . | ?
Cc1cccn2c(=O)c3cc(C(=O)NCc4ccco4)c(=N)n(CCc4ccccc4)c3nc12 | - | . | . | .
O=C(Cc1ccccn1)NCC[C@@H]1CC[C@H](NC(=O)Nc2ccc(C(F)(F)F)cc2)[C@H](CO)O1 | - | . | . | .
COCCN(C)Cc1nc(C(c2ccccc2)c2ccccc2)no1 | - | . | . | .
Cc1c(NC(=O)COC(=O)c2ccccc2O)c(=O)n(-c2ccccc2)n1C | - | . | . | .
Cc1cc(=O)n2[nH]c(=O)c(N=Nc3ccccc3)c2[nH]1 | - | . | . | .
Cc1cc(C)nc(NC(=S)Nc2ccccc2)n1 | - | . | . | .
